Measurements published in ChEMBL document CHEMBL4304781, “Development of Highly Selective Pyrimidine-Based Aldosterone Synthase (CYP11B2) Inhibitors” (ACS Med Chem Lett, 2019).
Values after ≈ are worked out from the molar mass of the structure shown.

Assays:
[1] = target: T1, Cytochrome P450 11B2, mitochondrial (Homo sapiens, UniProt P19099); assay: Inhibition of human recombinant CYP11B2 using deoxycorticosterone as substrate incubated for 90 mins by cell-based HPLC analysis
T1 sequence (P19099 whole entry): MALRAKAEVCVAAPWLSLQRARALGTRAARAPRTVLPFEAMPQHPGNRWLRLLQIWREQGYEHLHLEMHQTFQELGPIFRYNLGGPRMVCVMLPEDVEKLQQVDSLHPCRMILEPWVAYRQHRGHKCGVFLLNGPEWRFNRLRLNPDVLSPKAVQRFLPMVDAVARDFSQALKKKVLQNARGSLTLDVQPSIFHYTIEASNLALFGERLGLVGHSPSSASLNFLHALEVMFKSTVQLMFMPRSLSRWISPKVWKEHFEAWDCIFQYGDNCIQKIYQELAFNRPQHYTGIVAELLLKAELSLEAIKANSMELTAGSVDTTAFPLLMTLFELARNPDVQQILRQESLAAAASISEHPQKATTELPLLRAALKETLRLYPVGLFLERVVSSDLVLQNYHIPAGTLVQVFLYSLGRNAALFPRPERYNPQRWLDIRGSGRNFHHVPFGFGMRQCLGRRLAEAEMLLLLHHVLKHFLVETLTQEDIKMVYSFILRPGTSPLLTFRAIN
Summary of the method: (§1)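 Recombinant human CYP11B2 or CYP11B1. Substrate and product steroids both monitored by HPLC-MS. Selectivity taken as CYP11B1 IC50 / CYP11B2 IC50.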

[2] = target: T2, Cytochrome P450 11B1, mitochondrial (Homo sapiens, UniProt P15538); assay: Inhibition of human recombinant CYP11B1 using deoxycortisol as substrate incubated for 60 mins by cell-based HPLC analysis; assay type: ADME; summary of the method: as §1
T2 sequence (P15538 whole entry): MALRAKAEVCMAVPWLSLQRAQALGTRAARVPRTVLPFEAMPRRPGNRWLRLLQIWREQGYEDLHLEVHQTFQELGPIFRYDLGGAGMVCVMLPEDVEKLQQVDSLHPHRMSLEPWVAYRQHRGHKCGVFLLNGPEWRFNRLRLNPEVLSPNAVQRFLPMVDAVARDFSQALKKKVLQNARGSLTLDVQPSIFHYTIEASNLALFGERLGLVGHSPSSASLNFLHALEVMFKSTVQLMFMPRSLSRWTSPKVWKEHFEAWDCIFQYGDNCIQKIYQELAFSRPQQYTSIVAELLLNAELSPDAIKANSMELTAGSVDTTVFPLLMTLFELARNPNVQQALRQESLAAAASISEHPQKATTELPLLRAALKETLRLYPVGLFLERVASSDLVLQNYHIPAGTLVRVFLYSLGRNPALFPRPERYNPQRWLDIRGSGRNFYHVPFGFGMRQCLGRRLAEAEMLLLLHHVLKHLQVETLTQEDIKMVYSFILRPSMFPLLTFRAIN

Homo sapiens = species: Homo sapiens; assay: Selectivity index, ratio of IC50 for human recombinant CYP11B1 to IC50 for human recombinant CYP11B2; summary of the method: as §1
[3] = Stability in cynomolgus monkey liver microsomes assessed as parent compound remaining at 1 uM measured after 65 mins by LC/MS-MS analysis; assay type: ADME, Macaca fascicularis, Microsome; conditions: read-out: Stability
Summary of the method: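 Parent compound percentage remaining after 65 min incubation with cynomolgus monkey liver microsomes.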

[4] = Cmax in cynomolgus monkey at 1 mg/kg, po measured after 24 or 72 hrs; assay type: ADME, organism-based, Macaca fascicularis; set-up: dose 1 mg/kg, route oral; conditions: in vivo
Summary of the method: (§2)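 Male cynomolgus monkeys dosed orally at 1 mg/kg in 0.5% CMC, 0.1% Tween-80, 1% DMSO. Plasma drug concentrations followed out to 24 or 72 h. Cmax, Tmax, AUC0-24 and t1/2 derived from plasma levels.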

[5] = Tmax in cynomolgus monkey at 1 mg/kg, po measured after 24 or 72 hrs; assay type: ADME, organism-based, Macaca fascicularis; conditions: in vivo; summary of the method: as §2
[6] = AUC (0 to 24 hrs) in cynomolgus monkey at 1 mg/kg, po measured after 24 or 72 hrs; assay type: ADME, organism-based, Macaca fascicularis; set-up: time < 24 hr, dose 1 mg/kg, route oral; conditions: in vivo; summary of the method: as §2
[7] = Half life in cynomolgus monkey at 1 mg/kg, po measured after 24 or 72 hrs; assay type: ADME, organism-based, Macaca fascicularis; conditions: in vivo; summary of the method: as §2
[8] = Thermodynamic solubility in phosphate free buffer pH 7.4 incubated for 24 hrs by HPLC/LCMS-MS based shake flask method; assay type: physicochemical; conditions: read-out: Therm_solubility

**Q.** Which IC50 [1] does the source give for `Fc1cc2nc(-c3cncnc3)n(C3CC3)c2cc1F` here?
**A.** Its IC50 is 22 nM.

**Q.** What about the IC50 [2] of the same compound?
**A.** Its IC50 is 2270 nM.

**Q.** And the Ratio IC50 (Homo sapiens)?
**A.** The Ratio IC50 was 103.

**Q.** And the remaining at 65 min, 1 µM [3]?
**A.** The remaining at 65 min, 1 µM was 98%.

**Q.** Which results are given for `N#Cc1ccc2nc(-c3cncnc3C(F)F)n(C3CC3)c2n1`?
**A.** IC50 [1]: 29 nM; IC50 [2]: 3930 nM; Ratio IC50 (Homo sapiens): 135; remaining at 65 min, 1 µM [3]: 101%; Cmax [4]: 2880 nM; Tmax [5]: 2 h; AUC(0-t) at 24 h [6]: 32.2 µM·h; half-life [7]: 7.5 h

**Q.** Which results are given for `Fc1cc2nc(-c3cncnc3C(F)F)n(C3CC3)c2cc1F`?
**A.** IC50 [1]: 18 nM; IC50 [2]: 4320 nM; Ratio IC50 (Homo sapiens): 240; remaining at 65 min, 1 µM [3]: 106%; Cmax [4]: 620 nM; Tmax [5]: 1 h; AUC(0-t) at 24 h [6]: 8.8 µM·h; half-life [7]: 15.3 h

**Q.** Which results are given for `CC(C)c1ncncc1-c1nc2cc(F)c(F)cc2n1C1CC1`?
**A.** IC50 [1]: 5 nM; IC50 [2]: 1910 nM; Ratio IC50 (Homo sapiens): 381; remaining at 65 min, 1 µM [3]: 80%

**Q.** What does the source list for `N#Cc1ccc2nc(-c3cncnc3C(F)(F)F)n(C3CC3)c2n1`?
**A.** IC50 [1]: 24 nM; IC50 [2]: 4810 nM; Ratio IC50 (Homo sapiens): 200; remaining at 65 min, 1 µM [3]: 87%; Cmax [4]: 1680 nM; Tmax [5]: 0.5 h; AUC(0-t) at 24 h [6]: 10.1 µM·h; half-life [7]: 5.3 h; solubility thermodynamic at 24 h [8]: 153 µM (≈ 50.5 µg/mL)

**Q.** Which results are given for `Fc1ccc2nc(-c3cn[nH]c3)n(C3CC3)c2c1`?
**A.** IC50 [1]: 782 nM; IC50 [2]: 1670 nM; Ratio IC50 (Homo sapiens): 2

**Q.** What does the source list for `CNc1ncncc1-c1nc2cc(F)c(F)cc2n1C1CC1`?
**A.** IC50 [1]: < 2 nM; IC50 [2]: 390 nM; Ratio IC50 (Homo sapiens): > 195

**Q.** For `Fc1cc2nc(-c3cncnc3NCCC(F)(F)F)n(C3CC3)c2cc1F`, which IC50 [1] is on record?
**A.** The IC50 was 3 nM.

**Q.** And the IC50 [2]?
**A.** The IC50 was 378 nM.

**Q.** And the Ratio IC50 (Homo sapiens)?
**A.** The Ratio IC50 was 126.

**Q.** What about the remaining at 65 min, 1 µM [3] of the same compound?
**A.** The remaining at 65 min, 1 µM was 55%.

**Q.** Which results are given for `CN(C)c1ncncc1-c1nc2cc(F)c(F)cc2n1C1CC1`?
**A.** IC50 [1]: 29 nM; IC50 [2]: 4630 nM; Ratio IC50 (Homo sapiens): 159; remaining at 65 min, 1 µM [3]: 6%

**Q.** For `Fc1ccc2nc(-c3cnccn3)n(C3CC3)c2c1`, which IC50 [1] is on record?
**A.** Its IC50 is 541 nM.

**Q.** What about the IC50 [2] of the same compound?
**A.** Its IC50 is > 10000 nM.

**Q.** And the Ratio IC50 (Homo sapiens)?
**A.** Its Ratio IC50 is > 18.

**Q.** For `Fc1ccc2nc(-c3cnco3)n(C3CC3)c2c1`, which IC50 [1] is on record?
**A.** The IC50 was > 10000 nM.

**Q.** What about the IC50 [2] of the same compound?
**A.** Its IC50 is > 10000 nM.
